Test results taken from PMC8237303 (Heliyon, 2021).

Key:
[1] = molecular target: Adenosine A2a receptor (Human) (Homo sapiens, UniProt P29274); test: [3H]-CGS21680 binding assay; settings: 0.1 mM l-menthol; Human recombinant
[2] = molecular target: Histamine H2 receptor (Human) (Homo sapiens, UniProt P25021); test: [3H]-Tiotidine binding assay; settings: 0.1 mM l-menthol; Human recombinant
[3] = tested on: GABA A receptor (Picrotoxin site); test: [3H]-EBOB binding assay; parameters: species or system Rat
[4] = molecular target: Dopamine transporter (Human) (Homo sapiens, UniProt Q01959); test: [3H]-WIN35,428 binding assay
Sequence of Dopamine transporter (Human) (Q01959 whole entry): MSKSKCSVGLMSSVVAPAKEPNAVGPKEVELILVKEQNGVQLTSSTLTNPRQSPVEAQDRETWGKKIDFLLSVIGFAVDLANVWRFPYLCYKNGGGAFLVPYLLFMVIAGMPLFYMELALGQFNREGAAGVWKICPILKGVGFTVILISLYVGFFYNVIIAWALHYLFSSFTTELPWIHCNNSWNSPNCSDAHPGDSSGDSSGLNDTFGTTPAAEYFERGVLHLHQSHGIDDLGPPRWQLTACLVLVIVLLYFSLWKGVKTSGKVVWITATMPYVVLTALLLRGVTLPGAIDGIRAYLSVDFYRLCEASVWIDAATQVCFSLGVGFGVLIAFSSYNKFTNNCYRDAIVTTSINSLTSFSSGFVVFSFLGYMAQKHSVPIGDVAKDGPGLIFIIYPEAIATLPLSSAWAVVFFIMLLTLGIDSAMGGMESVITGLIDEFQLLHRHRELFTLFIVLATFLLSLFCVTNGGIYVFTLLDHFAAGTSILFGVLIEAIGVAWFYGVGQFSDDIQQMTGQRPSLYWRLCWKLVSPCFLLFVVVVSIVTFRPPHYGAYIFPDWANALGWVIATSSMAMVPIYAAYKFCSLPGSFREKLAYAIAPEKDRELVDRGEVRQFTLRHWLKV

[5] = molecular target: Vasopressin V2 receptor (Human) (Homo sapiens, UniProt P30518); test: [3H]-Vasopressin, 8-L-Arginine binding assay; settings: 0.1 mM l-menthol; Human recombinant
Leukotriene B4 receptor = test: [3H]-Leukotriene B4 binding assay; settings: 0.1 mM l-menthol; Guinea pig lung
[6] = molecular target: Adenosine A3 receptor (Human) (Homo sapiens, UniProt P0DMS8); test: [125I]-AB-MECA binding assay; settings: 0.1 mM l-menthol; Human recombinant
[7] = molecular target: Bradykinin B2 receptor (Human) (Homo sapiens, UniProt P30411); test: [3H]-Bradykinin binding assay; settings: 0.1 mM l-menthol; Human recombinant
Sequence of Bradykinin B2 receptor (Human) (P30411 whole entry): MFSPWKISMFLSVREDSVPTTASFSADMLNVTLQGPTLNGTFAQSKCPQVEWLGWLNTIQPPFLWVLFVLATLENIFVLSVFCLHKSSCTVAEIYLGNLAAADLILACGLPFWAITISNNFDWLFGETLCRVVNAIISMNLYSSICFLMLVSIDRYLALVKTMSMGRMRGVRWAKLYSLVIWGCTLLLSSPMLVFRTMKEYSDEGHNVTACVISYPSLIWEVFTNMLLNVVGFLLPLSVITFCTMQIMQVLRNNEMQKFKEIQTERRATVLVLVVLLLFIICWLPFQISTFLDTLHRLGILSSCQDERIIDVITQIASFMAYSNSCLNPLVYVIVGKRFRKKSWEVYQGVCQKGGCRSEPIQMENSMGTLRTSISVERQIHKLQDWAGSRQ

[8] = molecular target: α2C-Adrenergic receptor (Human) (Homo sapiens, UniProt P18825); test: [3H]-Rauwolscine hydrochloride binding assay; settings: 0.1 mM l-menthol; Human recombinant
Sequence of α2C-Adrenergic receptor (Human) (P18825 whole entry): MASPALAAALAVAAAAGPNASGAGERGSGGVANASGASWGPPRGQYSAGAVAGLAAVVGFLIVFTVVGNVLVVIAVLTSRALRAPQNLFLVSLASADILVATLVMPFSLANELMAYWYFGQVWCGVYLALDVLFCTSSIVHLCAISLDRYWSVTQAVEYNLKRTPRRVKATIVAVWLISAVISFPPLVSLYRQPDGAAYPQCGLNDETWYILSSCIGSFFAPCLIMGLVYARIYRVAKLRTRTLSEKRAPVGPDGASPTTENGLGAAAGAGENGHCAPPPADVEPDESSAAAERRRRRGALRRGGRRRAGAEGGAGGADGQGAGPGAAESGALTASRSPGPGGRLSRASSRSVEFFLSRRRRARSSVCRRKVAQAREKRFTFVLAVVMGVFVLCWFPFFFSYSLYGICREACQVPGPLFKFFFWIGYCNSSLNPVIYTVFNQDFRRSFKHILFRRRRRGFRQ

[9] = molecular target: Bradykinin B1 receptor (Human) (Homo sapiens, UniProt P46663); test: [3H]-Kallidin; type: binding; settings: 0.1 mM l-menthol; Human recombinant
Sequence of Bradykinin B1 receptor (Human) (P46663 whole entry): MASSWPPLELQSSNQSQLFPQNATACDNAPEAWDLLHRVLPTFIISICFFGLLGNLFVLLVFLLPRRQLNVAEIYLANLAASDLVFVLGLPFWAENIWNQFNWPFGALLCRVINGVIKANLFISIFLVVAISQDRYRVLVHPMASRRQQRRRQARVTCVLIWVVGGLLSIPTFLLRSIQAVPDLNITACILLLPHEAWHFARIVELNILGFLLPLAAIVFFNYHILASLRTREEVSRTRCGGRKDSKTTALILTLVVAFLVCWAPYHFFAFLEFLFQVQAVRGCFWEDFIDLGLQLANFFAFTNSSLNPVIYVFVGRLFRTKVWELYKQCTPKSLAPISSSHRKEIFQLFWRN

[10] = molecular target: Melatonin MT1 receptor (Human) (Homo sapiens, UniProt P48039); test: [125I]-Melatonin binding assay; settings: 0.1 mM l-menthol; Human recombinant
α1A-Adrenergic receptor = α1A-Adrenergic receptor (Rattus norvegicus, UniProt P43140); test: [3H]-Prazosin binding assay; settings: 0.1 mM l-menthol; Rat submandibular gland
Sequence of α1A-Adrenergic receptor (P43140 whole entry): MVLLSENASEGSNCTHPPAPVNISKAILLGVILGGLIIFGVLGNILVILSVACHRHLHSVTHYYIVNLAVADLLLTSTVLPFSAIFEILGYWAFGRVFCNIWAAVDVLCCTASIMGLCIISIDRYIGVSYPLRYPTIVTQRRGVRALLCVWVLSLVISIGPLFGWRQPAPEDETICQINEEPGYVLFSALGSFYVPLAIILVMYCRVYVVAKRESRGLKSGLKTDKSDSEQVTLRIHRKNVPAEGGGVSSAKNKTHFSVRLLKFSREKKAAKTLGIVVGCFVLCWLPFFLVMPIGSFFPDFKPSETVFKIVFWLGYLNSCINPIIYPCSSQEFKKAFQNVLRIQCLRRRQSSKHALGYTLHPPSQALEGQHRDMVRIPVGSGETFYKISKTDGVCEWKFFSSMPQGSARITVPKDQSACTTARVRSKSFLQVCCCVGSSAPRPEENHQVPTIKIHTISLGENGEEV

[11] = molecular target: Neurokinin NK1 receptor (Human) (Homo sapiens, UniProt P25103); test: [125I]-Substance P binding assay; settings: 0.1 mM l-menthol; Human recombinant
CCK B receptor (Human) = CCK B receptor (Human) (Homo sapiens, UniProt P32239); test: [125I]-Cholecystokinin Octapeptide binding assay; settings: 0.1 mM l-menthol; Human recombinant
Sequence of CCK B receptor (Human) (P32239 whole entry): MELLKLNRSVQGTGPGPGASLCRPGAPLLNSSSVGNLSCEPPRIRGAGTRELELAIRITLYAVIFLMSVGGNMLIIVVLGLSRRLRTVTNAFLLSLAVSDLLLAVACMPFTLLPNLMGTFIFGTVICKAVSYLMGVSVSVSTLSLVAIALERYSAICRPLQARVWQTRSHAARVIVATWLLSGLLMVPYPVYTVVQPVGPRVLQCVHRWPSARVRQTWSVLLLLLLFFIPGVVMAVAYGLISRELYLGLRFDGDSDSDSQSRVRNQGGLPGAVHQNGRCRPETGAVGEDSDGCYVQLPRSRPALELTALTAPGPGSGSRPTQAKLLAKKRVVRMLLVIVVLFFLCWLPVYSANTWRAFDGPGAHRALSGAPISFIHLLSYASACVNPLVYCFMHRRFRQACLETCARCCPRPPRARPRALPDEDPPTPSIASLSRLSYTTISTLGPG

[12] = molecular target: α2B-Adrenergic receptor (Human) (Homo sapiens, UniProt P18089); type: binding
Sequence of α2B-Adrenergic receptor (Human) (P18089 whole entry): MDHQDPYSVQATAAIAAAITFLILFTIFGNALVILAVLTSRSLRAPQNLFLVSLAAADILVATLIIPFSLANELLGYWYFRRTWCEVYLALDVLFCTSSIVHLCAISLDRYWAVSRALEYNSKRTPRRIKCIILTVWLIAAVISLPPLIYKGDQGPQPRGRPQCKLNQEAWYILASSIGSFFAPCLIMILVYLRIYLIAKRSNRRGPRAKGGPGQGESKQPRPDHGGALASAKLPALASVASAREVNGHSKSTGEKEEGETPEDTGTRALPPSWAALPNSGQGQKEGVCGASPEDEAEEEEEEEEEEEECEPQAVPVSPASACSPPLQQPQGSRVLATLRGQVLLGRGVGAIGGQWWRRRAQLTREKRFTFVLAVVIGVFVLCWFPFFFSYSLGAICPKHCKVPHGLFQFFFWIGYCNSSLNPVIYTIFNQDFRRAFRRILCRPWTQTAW

[13] = molecular target: Glutamate receptor (NMDAglycine site) (Rattus norvegicus, UniProt P35439); test: [3H]-MDL105,519 binding assay; settings: 0.1 mM l-menthol; Rat cerebral cortex
[14] = molecular target: Serotonin 5HT3 receptor (Human) (Homo sapiens, UniProt P46098); test: [3H]-GR65630 binding assay; settings: 0.1 mM l-menthol; Human recombinant
α1B-Adrenergic receptor = α1B-Adrenergic receptor (Rattus norvegicus, UniProt P15823); test: [3H]-Prazosin binding assay; settings: 0.1 mM l-menthol; Rat liver
[15] = tested on: GABA A receptor (Benzodiazepine site); test: [3H]-Flunitrazepam binding assay; settings: 0.1 mM l-menthol; Rat whole brain
GABA B receptor = GABA B receptor (Rattus norvegicus, UniProt Q9Z0U4); test: gamma-[3H]-Aminobutyric Acid; type: binding; settings: 0.1 mM l-menthol; Rat cerebellum
[16] = molecular target: Prostanoid EP2 receptor (Human) (Homo sapiens, UniProt P43116); test: [3H]-Prostaglandin E2 binding assay; settings: 0.1 mM l-menthol; Human recombinant
Sequence of Prostanoid EP2 receptor (Human) (P43116 whole entry): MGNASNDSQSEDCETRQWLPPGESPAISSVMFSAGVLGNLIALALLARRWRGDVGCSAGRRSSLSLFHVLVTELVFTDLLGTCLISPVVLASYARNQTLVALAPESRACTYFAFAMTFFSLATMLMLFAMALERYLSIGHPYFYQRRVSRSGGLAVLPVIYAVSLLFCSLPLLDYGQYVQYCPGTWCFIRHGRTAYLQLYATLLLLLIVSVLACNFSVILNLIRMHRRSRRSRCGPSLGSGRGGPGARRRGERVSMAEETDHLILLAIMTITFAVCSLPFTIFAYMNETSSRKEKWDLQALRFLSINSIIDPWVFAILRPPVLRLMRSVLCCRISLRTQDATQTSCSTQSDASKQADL

[17] = molecular target: Muscarinic M2 receptor (Human) (Homo sapiens, UniProt P08172); test: [3H]-Scopolamine Methyl Chloride binding assay; settings: 0.1 mM l-menthol; Human recombinant
[18] = molecular target: Opiate δ receptor (Human) (Homo sapiens, UniProt P41143); test: [3H]-Naltrindole binding assay; settings: 0.1 mM l-menthol; Human recombinant
Sequence of Opiate δ receptor (Human) (P41143 whole entry): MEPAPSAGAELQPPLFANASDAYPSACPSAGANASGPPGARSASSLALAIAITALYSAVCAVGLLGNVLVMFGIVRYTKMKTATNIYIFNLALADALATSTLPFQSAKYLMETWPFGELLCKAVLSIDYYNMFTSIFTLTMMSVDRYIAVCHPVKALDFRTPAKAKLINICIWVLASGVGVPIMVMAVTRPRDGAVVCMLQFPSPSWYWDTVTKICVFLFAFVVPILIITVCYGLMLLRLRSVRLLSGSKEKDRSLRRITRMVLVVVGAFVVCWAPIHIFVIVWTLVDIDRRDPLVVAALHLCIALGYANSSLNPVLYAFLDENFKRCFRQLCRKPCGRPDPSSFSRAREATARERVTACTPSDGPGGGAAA

[19] = molecular target: β2-Adrenergic receptor (Human) (Homo sapiens, UniProt P07550); test: [3H]-; type: binding; settings: 0.1 mM l-menthol; Human recombinant
[20] = molecular target: Angiotensin AT2 receptor (Human) (Homo sapiens, UniProt P50052); test: [125I]-CGP-42112A binding assay; settings: 0.1 mM l-menthol; Human recombinant
Ca Channel (Type N) = Ca Channel (Type N) (Rattus norvegicus, UniProt Q02294); type: binding
[21] = molecular target: Dopamine D2 receptor short isoform (Human) (Homo sapiens, UniProt P14416); test: [3H]-Spiperone binding assay; settings: 0.1 mM l-menthol; Human recombinant
[22] = molecular target: Endothelin ETA receptor (Human) (Homo sapiens, UniProt P25101); test: [125I]-Endothelin-1; type: binding; settings: 0.1 mM l-menthol; Human recombinant
[23] = molecular target: Histamine H1 receptor (Human) (Homo sapiens, UniProt P35367); test: [3H]-Pyrilamine binding assay; settings: 0.1 mM l-menthol; Human recombinant
Leukotriene D4 receptor = Leukotriene D4 receptor (Cavia porcellus, UniProt Q2NNR5); test: [3H]-Leukotriene D4 binding assay; settings: 0.1 mM l-menthol; Guinea pig lung
[24] = molecular target: Muscarinic M3 receptor (Human) (Homo sapiens, UniProt P20309); type: binding; settings: 0.1 mM l-menthol; Human recombinant
[25] = molecular target: Neuropeptide Y2 receptor (Human) (Homo sapiens, UniProt P49146); test: [125I]-Peptide YY; type: binding; settings: 0.1 mM l-menthol; Human receptor (Non-recombinant)
[26] = molecular target: Opiate μ receptor (Human) (Homo sapiens, UniProt P35372); test: [3H]-Diprenorphine binding assay; settings: 0.1 mM l-menthol; Human recombinant
[27] = molecular target: Serotonin transporter (Human) (Homo sapiens, UniProt P31645); test: [3H]-Imipramine hydrochloride binding assay; settings: 0.1 mM l-menthol; Human recombinant
Sequence of Serotonin transporter (Human) (P31645 whole entry): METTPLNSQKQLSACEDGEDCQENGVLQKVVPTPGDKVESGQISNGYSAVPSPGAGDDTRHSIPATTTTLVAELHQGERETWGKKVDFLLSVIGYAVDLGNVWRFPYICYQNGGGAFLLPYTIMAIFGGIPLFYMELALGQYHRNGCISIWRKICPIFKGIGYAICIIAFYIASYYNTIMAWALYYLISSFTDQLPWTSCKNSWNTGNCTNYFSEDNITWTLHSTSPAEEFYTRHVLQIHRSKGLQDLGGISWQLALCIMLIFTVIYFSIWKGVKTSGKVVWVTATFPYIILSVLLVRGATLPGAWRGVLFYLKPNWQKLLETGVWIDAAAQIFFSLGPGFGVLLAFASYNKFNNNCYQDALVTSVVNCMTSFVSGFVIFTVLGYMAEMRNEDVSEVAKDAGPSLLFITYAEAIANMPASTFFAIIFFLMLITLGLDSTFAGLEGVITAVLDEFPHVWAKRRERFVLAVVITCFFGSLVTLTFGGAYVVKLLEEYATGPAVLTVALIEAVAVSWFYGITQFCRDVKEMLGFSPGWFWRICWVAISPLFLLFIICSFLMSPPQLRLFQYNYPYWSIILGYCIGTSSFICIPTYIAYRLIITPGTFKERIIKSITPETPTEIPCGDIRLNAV

[28] = molecular target: Vasopressin V1B receptor (Human) (Homo sapiens, UniProt P47901); test: [3H]-Vasopressin, 8-L-Arginine binding assay; settings: 0.1 mM l-menthol; Human recombinant
Sequence of Vasopressin V1B receptor (Human) (P47901 whole entry): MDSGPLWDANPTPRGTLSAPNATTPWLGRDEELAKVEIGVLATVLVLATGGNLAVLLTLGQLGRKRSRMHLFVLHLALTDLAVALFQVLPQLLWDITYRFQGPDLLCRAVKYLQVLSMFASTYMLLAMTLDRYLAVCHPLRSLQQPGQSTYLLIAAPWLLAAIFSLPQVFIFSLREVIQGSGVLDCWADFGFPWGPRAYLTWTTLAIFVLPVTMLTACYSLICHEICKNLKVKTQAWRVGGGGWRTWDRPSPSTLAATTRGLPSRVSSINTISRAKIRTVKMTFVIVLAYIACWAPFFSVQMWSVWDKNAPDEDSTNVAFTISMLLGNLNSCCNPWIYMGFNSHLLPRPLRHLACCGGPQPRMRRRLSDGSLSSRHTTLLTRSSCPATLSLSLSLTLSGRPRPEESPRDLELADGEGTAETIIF

mouse ambulation = test: Measurement of mouse ambulatory activity; type: in vivo; settings: mice
Outline: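 Ambulometer (SAM-10) recording; 30-min adaptation, then s.c. saline or 100, 200, 400 or 800 mg/kg test compound; n = 19–20 mice per group. Each mouse's activity normalized to its total adaptation-period activity, binned per 10 min (median, quartiles); total normalized activity over 60 min post-dose compared by Kruskal-Wallis then Wilcoxon versus vehicle, P < 0.05.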

[29] = tested on: 88 different ligands for specific biomolecules; test: Binding assay, 88 different ligands; settings: 0.1 mM l-menthol

## CC(C)[C@@H]1CC[C@@H](C)C[C@H]1O [l-menthol]
[1]
  Inhibition by l-Menthol (%): 21.62%
[2]
  Inhibition by l-Menthol (%): 21.17%
[3]
  Concentration dependence of inhibition of the [3H]-EBOB binding: concentration-dependent
[3]; 0.1 mM l-menthol, Rat cerebral cortex
  Inhibition by l-Menthol (%): 20.9%
[3]; read-out: IC50 for inhibition of the [3H]-EBOB binding, rat cerebral cortex preparation, 7 concentrations, duplicate
  IC50: 554 µM
[3]; read-out: Ki (mol/L), inhibition of the binding of [3H]-EBOB, GABAA (Picrotoxin site), Ki=IC50/(1+[L/Kd])
  Ki: 0.000288 mol/L
[4]
  Concentration dependence of inhibition of the [3H]-WIN35,428 binding: concentration-dependent
[4]; 0.1 mM l-menthol, Human recombinant
  Inhibition by l-Menthol (%): 20.67%
[4]; read-out: IC50 for inhibition of the [3H]-WIN35,428 binding, human recombinant dopamine transporter, 7 concentrations, duplicate
  IC50: 719 µM
[4]; read-out: Ki (mol/L), inhibition of the binding of [3H]-WIN35,428, Dopamine transporter (Human), Ki=IC50/(1+[L/Kd])
  Ki: 0.000615 mol/L
[5]
  Inhibition by l-Menthol (%): 13.53%
Leukotriene B4 receptor
  Inhibition by l-Menthol (%): 11.63%
[6]
  Inhibition by l-Menthol (%): 8.22%
[7]
  Inhibition by l-Menthol (%): 7.88%
[8]
  Inhibition by l-Menthol (%): 7.75%
[9]
  Inhibition by l-Menthol (%): 6.03%
[10]
  Inhibition by l-Menthol (%): 5.74%
α1A-Adrenergic receptor
  Inhibition by l-Menthol (%): 5.13%
[11]
  Inhibition by l-Menthol (%): 3.74%
CCK B receptor (Human)
  Inhibition by l-Menthol (%): 3.31%
[12]
  Inhibition by l-Menthol (%): 2.87%
[13]
  Inhibition by l-Menthol (%): 2.56%
[14]
  Inhibition by l-Menthol (%): 2.21%
α1B-Adrenergic receptor
  Inhibition by l-Menthol (%): 1.76%
[15]
  Inhibition by l-Menthol (%): 1.37%
GABA B receptor
  Inhibition by l-Menthol (%): 1.1%
[16]
  Inhibition by l-Menthol (%): 0.66%
[17]
  Inhibition by l-Menthol (%): 0.37%
[18]
  Inhibition by l-Menthol (%): 0.3%
[19]
  Inhibition by l-Menthol (%): 0%
[20]
  Inhibition by l-Menthol (%): 0%
Ca Channel (Type N)
  Inhibition by l-Menthol (%): 0%
[21]
  Inhibition by l-Menthol (%): 0%
[22]
  Inhibition by l-Menthol (%): 0%
[23]
  Inhibition by l-Menthol (%): 0%
Leukotriene D4 receptor
  Inhibition by l-Menthol (%): 0%
[24]
  Inhibition by l-Menthol (%): 0%
[25]
  Inhibition by l-Menthol (%): 0%
[26]
  Inhibition by l-Menthol (%): 0%
[27]
  Inhibition by l-Menthol (%): 0%
[28]
  Inhibition by l-Menthol (%): 0%
Mouse ambulation; 100-800 mg/kg s.c., Kruskal-Wallis test P < 0.0001
  Dose dependence of the ambulation-promoting effect: dose dependent
Mouse ambulation; subcutaneous 100-800 mg/kg
  Time of maximum ambulatory activity after administration: 5 min
[29]
  Inhibition of the binding of 32 isotope-labeled ligands (Table 3 (b)): did not measurably inhibit
  Inhibition rates, 9 isotope-labeled ligands (Table 3 (a)): < 1%
